ChEMBL document CHEMBL1157589, “Antifungal 3,5-disubstituted furanones: From 5-acyloxymethyl to 5-alkylidene derivatives” (Bioorg Med Chem, 2010)
In brackets after ≈: the same amount, converted by molar mass.

Columns and labels:
[1] = tested on: Candida albicans; experiment: Antifungal activity against Candida albicans ATCC 44859 after 48 hrs by microdilution method; format: functional; settings: ATCC 44859, 48 h
How it was run: (§1)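 Yeasts held on Sabouraud dextrose agar. MIC by NCCLS M27-A broth microdilution in RPMI 1640 with L-glutamine, buffered with 0.165 M MOPS to pH 7.0. Compounds in DMSO (≤2% final), twofold dilutions 500–0.48. Final inoculum 5 × 10³ ± 0.2 cfu mL⁻¹. Incubated at 35 °C; absorbance at 540 nm read at 24 and 48 h. MIC is 80% growth inhibition versus control; run twice in duplicate.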

[2] = tested on: Candida albicans; experiment: Antifungal activity against Candida albicans ATCC 90028 after 24 hrs by microdilution method; format: functional; settings: ATCC 90028, 24 h; how it was run: as §1
[3] = tested on: Candida albicans; experiment: Antifungal activity against Candida albicans ATCC 90028 after 48 hrs by microdilution method; format: functional; settings: ATCC 90028, 48 h; how it was run: as §1
[4] = tested on: Candida parapsilosis; experiment: Antifungal activity against Candida parapsilosis ATCC 22019 after 24 hrs by microdilution method; format: functional; settings: Lodderomyces parapsilosis, ATCC 22019, 24 h; how it was run: as §1
[5] = tested on: Candida parapsilosis; experiment: Antifungal activity against Candida parapsilosis ATCC 22019 after 48 hrs by microdilution method; format: functional; settings: Lodderomyces parapsilosis, ATCC 22019, 48 h; how it was run: as §1
[6] = tested on: Pichia kudriavzevii; experiment: Antifungal activity against Candida krusei ATCC 6258 after 24 hrs by microdilution method; format: functional; settings: ATCC 6258, 24 h; how it was run: as §1
[7] = tested on: Pichia kudriavzevii; experiment: Antifungal activity against Candida krusei ATCC 6258 after 48 hrs by microdilution method; format: functional; settings: ATCC 6258, 48 h; how it was run: as §1
[8] = tested on: Pichia kudriavzevii; experiment: Antifungal activity against Candida krusei E28 after 24 hrs by microdilution method; format: functional; settings: E28, 24 h; how it was run: as §1
[9] = tested on: Pichia kudriavzevii; experiment: Antifungal activity against Candida krusei E28 after 48 hrs by microdilution method; format: functional; settings: E28, 48 h; how it was run: as §1
[10] = tested on: Candida tropicalis; experiment: Antifungal activity against Candida tropicalis 156 after 24 hrs by microdilution method; format: functional; settings: Candida tropicalis, 156, 24 h; how it was run: as §1
[11] = tested on: Candida tropicalis; experiment: Antifungal activity against Candida tropicalis 156 after 48 hrs by microdilution method; format: functional; settings: Candida tropicalis, 156, 48 h; how it was run: as §1
[12] = tested on: Nakaseomyces glabratus; experiment: Antifungal activity against Candida glabrata 20/I after 24 hrs by microdilution method; format: functional; how it was run: as §1
[13] = tested on: Nakaseomyces glabratus; experiment: Antifungal activity against Candida glabrata 20/I after 48 hrs by microdilution method; format: functional; how it was run: as §1
[14] = tested on: Clavispora lusitaniae; experiment: Antifungal activity against Candida lusitaniae 2446/I after 24 hrs by microdilution method; format: functional; how it was run: as §1
[15] = tested on: Clavispora lusitaniae; experiment: Antifungal activity against Candida lusitaniae 2446/I after 48 hrs by microdilution method; format: functional; how it was run: as §1
[16] = tested on: Trichosporon beigelii; experiment: Antifungal activity against Trichosporon beigelii 1188 after 24 hrs by microdilution method; format: functional; settings: Trichosporon beigelii, 1188, 24 h; how it was run: as §1
[17] = tested on: Trichosporon beigelii; experiment: Antifungal activity against Trichosporon beigelii 1188 after 48 hrs by microdilution method; format: functional; settings: Trichosporon beigelii, 1188, 48 h; how it was run: as §1
[18] = tested on: Aspergillus fumigatus; experiment: Antifungal activity against Aspergillus fumigatus 231 after 24 hrs by microdilution method; format: functional; settings: Aspergillus fumigatus, 231, 24 h
How it was run: (§2)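 Filamentous strains held on Sabouraud dextrose agar. NCCLS M27-A broth microdilution in RPMI 1640 with L-glutamine and 0.165 M MOPS, pH 7.0. DMSO diluent ≤2% final; twofold dilutions 500–0.48. Inoculum 5 × 10³ ± 0.2 cfu mL⁻¹ final.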

[19] = tested on: Aspergillus fumigatus; experiment: Antifungal activity against Aspergillus fumigatus 231 after 48 hrs by microdilution method; format: functional; settings: Aspergillus fumigatus, 231, 48 h; how it was run: as §2
[20] = tested on: Lichtheimia corymbifera; experiment: Antifungal activity against Absidia corymbifera 272 after 24 hrs by microdilution method; format: functional; settings: Lichtheimia corymbifera, 272, 24 h; how it was run: as §2
[21] = tested on: Lichtheimia corymbifera; experiment: Antifungal activity against Absidia corymbifera 272 after 48 hrs by microdilution method; format: functional; settings: Lichtheimia corymbifera, 272, 48 h; how it was run: as §2
[22] = tested on: Trichophyton mentagrophytes; experiment: Antifungal activity against Trichophyton mentagrophytes 445 after 72 hrs by microdilution method; format: functional; settings: Trichophyton mentagrophytes, 445, 72 h
How it was run: (§3)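 Dermatophyte held on Sabouraud dextrose agar. M27-A microdilution in MOPS-buffered (0.165 M, pH 7.0) RPMI 1640 with L-glutamine. DMSO ≤2% final; twofold dilutions 500–0.48. Inoculum 5 × 10³ ± 0.2 cfu mL⁻¹ final. Incubated at 35 °C; MIC read visually at 72 and 120 h as 80% inhibition of control growth; determined twice in duplicate.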

[23] = tested on: Trichophyton mentagrophytes; experiment: Antifungal activity against Trichophyton mentagrophytes 445 after 120 hrs by microdilution method; format: functional; settings: Trichophyton mentagrophytes, 445, 120 h; how it was run: as §3
[24] = tested on: L1210; experiment: Cytostatic activity against mouse L1210 cells after 72 hrs by XTT assay; format: functional, cell-based
How it was run: (§4)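 Leukemia cells (L1210 ATCC CCL 219, CCRF-CEM ATCC CCL 119, HL-60 ATCC CCL 240) grown in 24-well plates in RPMI 1640 with fetal calf serum. Growth assessed 72 h after drug addition. Viability measured by XTT spectrophotometric assay; potency given as IC50.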

[25] = tested on: HL-60; experiment: Cytostatic activity against human HL60 cells after 72 hrs by XTT assay; format: functional, cell-based; how it was run: as §4
[26] = tested on: CCRF-CEM; experiment: Cytostatic activity against human CCRF-CEM cells after 72 hrs by XTT assay; format: functional, cell-based; how it was run: as §4
[27] = tested on: Candida albicans; experiment: Antifungal activity against Candida albicans ATCC 44859 after 24 hrs by microdilution method; format: functional; settings: ATCC 44859, 24 h; how it was run: as §1
[28] = tested on: HeLa S3; experiment: Cytostatic activity against human HeLaS3 cells after 48 hrs by XTT assay
[29] = Mus musculus, L1210, 72 h, read-out: IC50
[30] = Homo sapiens, CCRF-CEM, 72 h, read-out: IC50
[31] = Homo sapiens, HeLa S3, 48 h, read-out: IC50

SMILES	MIC80 [1] [µM]	MIC80 [2] [µM]	MIC80 [3] [µM]	MIC80 [4] [µM]	MIC80 [5] [µM]	MIC80 [6] [µM]	MIC80 [7] [µM]	MIC80 [8] [µM]	MIC80 [9] [µM]	MIC80 [10] [µM]	MIC80 [11] [µM]	MIC80 [12] [µM]	MIC80 [13] [µM]	MIC80 [14] [µM]	MIC80 [15] [µM]	MIC80 [16] [µM]	MIC80 [17] [µM]	MIC80 [18] [µM]	MIC80 [19] [µM]	MIC80 [20] [µM]	also measured
O=C1O/C(=C\CO)C=C1c1ccc(Br)cc1	7.81 (≈ 2.2 µg/mL)	7.81 (≈ 2.2 µg/mL)	15.6 (≈ 4.39 µg/mL)	31.2 (≈ 8.78 µg/mL)	62.5 (≈ 17.6 µg/mL)	15.6 (≈ 4.39 µg/mL)	31.2 (≈ 8.78 µg/mL)	31.2 (≈ 8.78 µg/mL)	62.5 (≈ 17.6 µg/mL)	15.6 (≈ 4.39 µg/mL)	31.2 (≈ 8.78 µg/mL)	15.6 (≈ 4.39 µg/mL)	62.5 (≈ 17.6 µg/mL)	7.81 (≈ 2.2 µg/mL)	15.6 (≈ 4.39 µg/mL)	31.2 (≈ 8.78 µg/mL)	62.5 (≈ 17.6 µg/mL)	7.81 (≈ 2.2 µg/mL)	15.6 (≈ 4.39 µg/mL)	15.6 (≈ 4.39 µg/mL)	MIC80 [21]: 15.6 µM (≈ 4.39 µg/mL); MIC80 [22]: 7.81 µM (≈ 2.2 µg/mL); MIC80 [23]: 7.81 µM (≈ 2.2 µg/mL); IC50 [24, 29]: 7.71 µM; IC50 ([25]; hl-60): Not Active; IC50 [26, 30]: 2.07 µM; MIC80 [27]: 1.95 µM (≈ 0.548 µg/mL); IC50 [28, 31]: 3.06 µM
COC(=O)/C=C1\C=C(c2ccc(Br)cc2)C(=O)O1	> 125	> 125	> 125	> 125	> 125	> 125	> 125	> 125	> 125	> 125	> 125	> 125	> 125	> 125	> 125	> 125	> 125	> 125	> 125	> 125	MIC80 [21]: > 125 µM; MIC80 [22]: > 125 µM; MIC80 [23]: > 125 µM; IC50 ([24]; l1210): Not Active; IC50 ([25]; hl-60): Not Active; IC50 ([26]; ccrf-cem): Not Active; MIC80 [27]: > 125 µM; IC50 ([28]; hela s3): Not Active
O=C1OC(COc2ccc(C(=O)O)cc2)C=C1c1ccc(Br)cc1 (stereo not given)	1.95 (≈ 0.759 µg/mL)	0.97 (≈ 0.378 µg/mL)	3.9 (≈ 1.52 µg/mL)	7.81 (≈ 3.04 µg/mL)	15.6 (≈ 6.08 µg/mL)	7.81 (≈ 3.04 µg/mL)	15.6 (≈ 6.08 µg/mL)	7.81 (≈ 3.04 µg/mL)	15.6 (≈ 6.08 µg/mL)	3.9 (≈ 1.52 µg/mL)	7.81 (≈ 3.04 µg/mL)	0.97 (≈ 0.378 µg/mL)	1.95 (≈ 0.759 µg/mL)	3.9 (≈ 1.52 µg/mL)	7.81 (≈ 3.04 µg/mL)	7.81 (≈ 3.04 µg/mL)	15.6 (≈ 6.08 µg/mL)	1.95 (≈ 0.759 µg/mL)	3.9 (≈ 1.52 µg/mL)	15.6 (≈ 6.08 µg/mL)	MIC80 [21]: 62.5 µM (≈ 24.3 µg/mL); MIC80 [22]: 0.97 µM (≈ 0.378 µg/mL); MIC80 [23]: 0.97 µM (≈ 0.378 µg/mL); IC50 [24, 29]: 12.3 µM; IC50 ([25]; Homo sapiens, HL-60, 72 h, read-out: IC50): 19.4 µM; IC50 [26, 30]: 8.7 µM; MIC80 [27]: 0.48 µM (≈ 0.187 µg/mL); IC50 [28, 31]: 2.69 µM
O=C1O/C(=C\CCCO)C=C1c1ccc(Br)cc1	125 (≈ 38.6 µg/mL)	> 500	> 500	> 500	> 500	> 500	> 500	> 500	> 500	> 500	> 500	> 500	> 500	> 500	> 500	> 500	> 500	> 500	> 500	62.5 (≈ 19.3 µg/mL)	MIC80 [21]: 62.5 µM (≈ 19.3 µg/mL); MIC80 [22]: 62.5 µM (≈ 19.3 µg/mL); MIC80 [23]: 62.5 µM (≈ 19.3 µg/mL); IC50 ([24]; l1210): Not Active; IC50 ([25]; hl-60): Not Active; IC50 ([26]; ccrf-cem): Not Active; MIC80 [27]: 62.5 µM (≈ 19.3 µg/mL); IC50 ([28]; hela s3): Not Active
O=C1O/C(=C\c2ccccc2)C=C1c1ccc(Br)cc1	> 125	> 125	> 125	> 125	> 125	> 125	> 125	> 125	> 125	> 125	> 125	> 125	> 125	> 125	> 125	> 125	> 125	> 125	> 125	> 125	MIC80 [21]: > 125 µM; MIC80 [22]: > 125 µM; MIC80 [23]: > 125 µM; IC50 ([24]; l1210): Not Active; IC50 ([25]; hl-60): Not Active; IC50 ([26]; ccrf-cem): Not Active; MIC80 [27]: > 125 µM; IC50 ([28]; hela s3): Not Active
